Published values of several laboratories.
Compare with care: the assays were run in different laboratories.
Target: Serine/threonine-protein kinase PLK1 (PLK1, Homo sapiens, UniProt P53350)

SMILES	effect on	action	method	cell line	concentration	quantity	value
CC/C(=N\NC(=O)NCc1cccc(O)c1)c1ccc(O)c(C)c1O	enzyme activity	inhibitor	–	–	0.1 µM	inhibition	-2.6%
CCN(CC)CCNC(=O)c1c(C)[nH]c(/C=C2\C(=O)Nc3ccc(F)cc32)c1C	enzyme activity	inhibitor	–	–	1 µM	remaining activity	110%
O=C(NC[C@@H]1[C@H]2CN(C(=O)OCc3cc(C(F)(F)F)cc(C(F)(F)F)c3)C[C@@H]12)c1ccc2[nH]nnc2c1	cell-free assay	–	competition with immobilised ligand	–	1 µM	remaining binding	100%
Cc1[nH]c(/C=C2\C(=O)Nc3ccc(F)cc32)c(C)c1C(=O)N[C@H]1CCN(C(=O)N(C)C)C1	enzyme activity	inhibitor	–	–	1 µM	remaining activity	122%
CC(C)(O)[C@H]1CC[C@H](Nc2ccc3ncc(-c4cccc(C(F)(F)F)c4)n3n2)CC1	enzyme activity	inhibitor	–	–	1 µM	remaining activity	94.4%
COc1cc2ncnc(Nc3ccc(Oc4ccccc4)cc3C)c2cc1OC	enzyme activity	inhibitor	–	–	1 µM	inhibition	3%
CS(=O)(=O)CCNCc1ccc(-c2ccc3ncnc(Nc4ccc(OCc5cccc(F)c5)c(Cl)c4)c3c2)o1	cell-free assay	–	–	–	0.5 µM	remaining signal	99%
Cn1nc(C(=O)NCc2ccc(C(=O)O)cc2)cc1-c1ccc2[nH]ccc2c1	cell-free assay	–	competition with immobilised ligand	–	0.1 µM	remaining binding	95%
Cc1ccc(C(=O)Nc2ccc(CN3CCN(C)CC3)c(C(F)(F)F)c2)cc1C#Cc1cnc2cccnn12	enzyme activity	inhibitor	–	–	23.5 nM	remaining activity	96%
O=C1NC(=O)c2cc(Nc3ccc(F)cc3)c(Nc3ccc(F)cc3)cc21	cell-free assay	–	–	–	0.5 µM	remaining signal	99.9%
Nc1nc(Nc2ccccc2)sc1C(=O)c1c(F)cccc1F	enzyme activity	inhibitor	–	–	10 µM	remaining activity	86%
CNC(=O)Nc1ccc2c(c1)CC[C@@]21OC(=O)N(CC(=O)N(Cc2ccc(F)cc2)[C@@H](C)C(F)(F)F)C1=O	cell-free assay	–	competition with immobilised ligand	–	1 µM	remaining binding	63%
CN(c1ncccc1CNc1nc(Nc2ccc3c(c2)CC(=O)N3)ncc1C(F)(F)F)S(C)(=O)=O	enzyme activity	inhibitor	–	–	1 µM	inhibition	22.1%
Cc1sc(C(=O)NC2COC2)cc1-n1cc(NC(=O)Nc2c(F)cccc2Cl)cn1	enzyme activity	inhibitor	–	–	10 µM	remaining activity	102%
CN(C)C1CCN(CC#Cc2nn(C3CCCC3)c3nc(NCc4ccccc4)ncc23)C1 (stereo not drawn)	enzyme activity	inhibitor	FRET	–	1 µM	inhibition	-5%
CCN1CCN(Cc2ccc(NC(=O)c3ccc(C)c(Oc4ccnc5[nH]ccc45)c3)cc2C(F)(F)F)CC1	target engagement in cells	inhibitor	chemoproteomics	Huh-7	1 µM	inhibition	-16.2%
FC(F)(F)Oc1cccc(-c2cnc3ccc(-c4ccncc4)nn23)c1	enzyme activity	inhibitor	radiometric	–	5 µM	activity vs control	98%

SMILES	effect on	action	method	cell line	concentration	quantity	value
O=C1Nc2ccc(Cl)cc2C1=Cc1cc(Cl)c(O)c(Cl)c1	cell-free assay	–	–	–	0.5 µM	remaining signal	99.8%
O=C(CSc1nc2nccnc2c(=O)n1CCc1ccccc1)Nc1nccs1	enzyme activity	inhibitor	–	–	10 µM	inhibition	8%
CCOc1cc(-c2nncn2C)ccc1Nc1ncc2cc(C)nc(NCC(C)(C)C)c2n1	enzyme activity	inhibitor	FRET	–	1 µM	inhibition	17%
COc1cc(Nc2cnc(C#N)c(O[C@H](C)CN(C)C)n2)ncc1-c1cnn(C)c1	enzyme activity	inhibitor	radiometric	–	10 µM	remaining activity	104%
CNCc1ccccc1-c1csc([C@@H](C)Nc2nc(C)nc3cc(OC)c(OC)cc23)c1	cell-free assay	–	competition with immobilised ligand	–	1 µM	remaining binding	80%
COc1cc(/C=C/C(=O)CC(=O)/C=C/c2ccc(O)c(OC)c2)ccc1O	enzyme activity	inhibitor	–	–	1 µM	activity vs control	75%
CCCOc1ccc(OC)c(F)c1C(=O)c1ccc(C(=O)N[C@@H]2CNC[C@H]2NC(=O)c2ccc3[nH]ncc3c2)cc1	enzyme activity	inhibitor	–	–	10 µM	remaining activity	105%
Cc1ccc(NC(=O)c2ccc(CN3CCN(C)CC3)cc2)cc1Nc1nc(-c2cccnc2)cs1	cell-free assay	–	–	–	0.5 µM	remaining signal	101%
CC(=O)C1=C(C)N(c2cccc(C(F)(F)F)c2)C(=O)N[C@@H]1c1ccc(C#N)nc1	cell-free assay	–	competition with immobilised ligand	–	1 µM	remaining binding	100%
COc1cc(Cl)c(C(=O)N[C@@H](CN[C@H]2CC[C@@H](N)CC2)Cc2ccc(C#N)cc2)cc1-c1ccc(CN[C@H](C)c2ccc(C)cc2)o1	enzyme activity	inhibitor	–	–	1 µM	remaining activity	94%
Cc1nc(C2CCN(C(=O)c3ccc(OC(F)(F)F)cc3N)CC2)c2ncc(N3CCN(C)CC3)cc2n1	cell-free assay	–	competition with immobilised ligand	–	1 µM	remaining binding	79%
CC(C)(C)c1nc2c(s1)c1nc(N)ncc1c1ccc(NS(=O)(=O)c3c(F)cccc3F)c(F)c12	enzyme activity	inhibitor	radiometric	–	1 µM	remaining activity	101%
Cn1cc(Cl)c2c(Oc3c(F)cc(Nc4cc(Cl)nc(N)n4)cc3F)ccnc21	cell-free assay	–	competition with immobilised ligand	–	0.1 µM	remaining binding	83%
Oc1cccc(-c2nc(N3CCOCC3)c3oc4ncccc4c3n2)c1	enzyme activity	inhibitor	–	–	10 µM	remaining activity	93%
O=C(Nc1ccc(Oc2ccc(F)cc2)cc1)N1CCc2ncccc2[C@H]1c1ccc(F)cc1	cell-free assay	–	competition with immobilised ligand	–	1 µM	remaining binding	78%
Cc1ccc(NC(=O)c2ccc(C)c(C(F)(F)F)c2)cc1C#Cc1nn(C2CCC(O)CC2)c2ncnc(N)c12 (stereo not drawn)	cell-free assay	–	–	–	10 µM	remaining signal	92%
